Broadly, the Km is the substrate concentration at which the rate is half of its maximum.

Data set [1] has as its target T1, S-adenosylmethionine synthetase (MAT 1 and MAT 2) (Rattus norvegicus) (UniProt P13444+P18298). Description: Relative maximum velocity against rat Methionine adenosyltransferase was reported. It is filed as protein assay. The procedure, abridged: (§1)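 Analogues at 1 mM tested as substrates of MAT-II (rat kidney) or MAT-T (Novikoff hepatoma), using 10 μL of enzyme stock per assay. Run at 37 °C for 30 min in Tris-HCl pH 8.2 with 150 mM KCl and 15 mM MgCl2, plus 60 μM [14C]methionine. Radiolabelled product bound to phosphocellulose disks and counted. Kinetic constants came from double-reciprocal plots.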

The target of data set [2] is S-adenosylmethionine synthase isoform type-2 (Rattus norvegicus) (UniProt P18298). In words: (§2) Inhibitory potency against rat methionine adenosyltransferase was reported. The procedure, abridged: (§3)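 MAT-T partly purified from rat Novikoff hepatoma cells grown intraperitoneally in rats: cytosol extract, DEAE-cellulose, stored at -20 °C, diluted 10-fold for use. Assay run in duplicate, 37 °C for 30 min, in 150 mM KCl–15 mM MgCl2–5 mM DTT–50 mM Tris-HCl pH 8.2 with 60 μM [14C]methionine. Inhibitors given as 1:1 Mg complexes at two levels of 1-5 × Ki, with six to eight Mg-ATP levels (0.5-4.0 × KM).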

Data set [3] addresses T1, S-adenosylmethionine synthetase (MAT 1 and MAT 2) (Rattus norvegicus). In words: Relative inhibitory potency T/II in rat methionine adenosyltransferase.
In data set [4] the target is S-adenosylmethionine synthase isoform type-2 (Rattus norvegicus) (UniProt P18298). In words: Relative maximum velocity against rat kidney Methionine adenosyltransferase II. The method in brief: as §1
For data set [5] the target is unchanged. Description: Inhibitory potency against rat Methionine adenosyltransferase II. The procedure, abridged:
(§4)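 MAT-II from rat kidney extract, taken through DEAE chromatography and diluted 10-fold daily. Duplicate 30-min incubations at 37 °C in 150 mM KCl–15 mM MgCl2–5 mM DTT–50 mM Tris-HCl pH 8.2 with 60 μM [14C]methionine. Mg-complexed inhibitor used at two levels (1-5 × Ki) against six to eight Mg-ATP levels (0.5-4.0 × KM). Product counted on phosphocellulose disks.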

Data set [6] deals with T1, S-adenosylmethionine synthetase (MAT 1 and MAT 2) (Rattus norvegicus). In words: Inhibitory potency against rat Methionine adenosyltransferase was reported. It is filed as protein assay. The method in brief:
as §3

The target of data set [7] is S-adenosylmethionine synthase isoform type-2 (Rattus norvegicus) (UniProt P18298). Description: Relative maximum velocity against rat Methionine adenosyltransferase II. The method in brief:
as §1

Data set [8] deals with S-adenosylmethionine synthase isoform type-1 (Rattus norvegicus) (UniProt P13444). In words: Relative maximum velocity against liver (MAT-I) in rat methionine adenosyltransferase was reported. The method in brief:
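Substrate activity measured with rat liver MAT-I at 37 °C for 30 min, pH 7.5 HEPES buffer, with 380 μM [14C]methionine. ATP analogue at 1 mM, with a higher enzyme amount (10 μL stock). [14C]S-adenosylmethionine captured on phosphocellulose paper and counted by scintillation. Blanks lacked ATP. Constants taken from linear double-reciprocal plots.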

Data set [9] shares this target. In words: Inhibitory potency against rat Methionine adenosyltransferase I. The procedure, abridged:
(§5)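 Rat liver MAT-I, prepared free of MAT-II and MAT-III and diluted 5-fold. Duplicate assays at 37 °C, 30 min, in 150 mM KCl–7.5 mM MgSO4–2 mM DTT–50 mM HEPES pH 7.5 with 380 μM [14C]methionine. Two inhibitor levels (1:1 Mg complexes, 1-5 × Ki) run against six to eight Mg-ATP levels spanning 0.5-4.0 × KM. Ki taken from kinetic plots.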

Data set [10] has as its target T1, S-adenosylmethionine synthetase (MAT 1 and MAT 2) (Rattus norvegicus). The data set is described as §2. The format is protein assay. The procedure, abridged:
as §3

Data set [11] concerns CNc1nc2c(N)ncnc2n1C1O[C@H](COP(=O)(O)OP(=O)(O)OP(=O)(O)O)[C@@H](O)[C@H]1O. In words: (§6) Inhibitory constant against rat kidney Methionine adenosyltransferase II. The method in brief:
as §4

Data set [12] relates to CSc1nc2c(N)ncnc2n1[C@@H]1O[C@H](COP(=O)(O)OP(=O)(O)OP(=O)(O)O)[C@@H](O)[C@H]1O. Described as §6. The procedure, abridged:
as §4

In data set [13] the test system is Nc1ncnc2c1ncn2C1O[C@H](COP(=O)(O)OP(=O)(O)OP(N)(=O)O)[C@@H](O)[C@H]1O. The data set is described as §6. The method in brief: as §4
The test system of data set [14] is Nc1ncnc2c1ncn2[C@H]1C[C@H](O)[C@@H](COP(=O)(O)OP(=O)(O)OP(=O)(O)O)O1. The data set is described as §6. The procedure, abridged:
as §4

The test system of data set [15] is Nc1ncnc2c1ncn2[C@@H]1O[C@H](COP(=O)(O)OP(=O)(O)OP(=O)(O)O)[C@@H](O)[C@H]1O. Description: Inhibitory constant against rat kidney Methionine adenosyltransferase II, activity expressed as conc of Mg-ATP for half maximal velocity. The procedure, abridged: (§7)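 Kinetics at 37 °C for 30 min, in duplicate, in 50 mM Tris-HCl pH 8.2, 150 mM KCl, 15 mM MgCl2, 5 mM DTT. Enzyme was MAT-T from ascites-passaged Novikoff hepatoma cells or MAT-II from rat kidney, both DEAE-cellulose fractions, with 60 µM [14C]methionine. Inhibitors given as 1:1 Mg complexes at two levels against six to eight Mg-ATP levels (0.5–4.0 × KM). Product counted on phosphocellulose disks.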

Data set [16] shares this test system. In words: Inhibition of methionine adenosyltransferase in Novikoff Hepatoma(MAT-T), activity expressed as conc of Mg-ATP for half maximal velocity. It is filed as protein assay. The procedure, abridged:
as §7

Data set [17] deals with CNc1nc2c(N)ncnc2n1C1O[C@H](COP(=O)(O)OP(=O)(O)OP(=O)(O)O)[C@@H](O)[C@H]1O. In words: (§8) […] rat Methionine adenosyltransferase was reported. The format is protein assay. The procedure, abridged: as §3
The test system of data set [18] is CSc1nc2c(N)ncnc2n1[C@@H]1O[C@H](COP(=O)(O)OP(=O)(O)OP(=O)(O)O)[C@@H](O)[C@H]1O. The description is as §8. It is filed as protein assay. The method in brief: as §3
The subject of data set [19] is Nc1ncnc2c1ncn2[C@H]1C[C@H](O)[C@@H](COP(=O)(O)OP(=O)(O)OP(=O)(O)O)O1. Description: Inhibitory constant against rat liver Methionine adenosyltransferase I. The method in brief:
as §5

For data set [20], the system named is Nc1ncnc2c1ncn2[C@@H]1O[C@H](COP(=O)(O)OP(=O)(O)OP(=O)(O)O)[C@@H](O)[C@H]1O. Description: […] rat liver Methionine adenosyltransferase I, activity expressed as conc of Mg-ATP for half maximal velocity. The method in brief: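 Rat liver MAT-I, free of MAT-II and MAT-III, was assayed in 50 mM HEPES pH 7.5, 150 mM KCl, 7.5 mM MgSO4, 2 mM DTT, with 380 µM [14C]methionine, at 37 °C for 30 min in duplicate. Mg-complexed inhibitor was used at two levels against six to eight Mg-ATP levels (0.5–4.0 × KM). Labelled product was captured on phosphocellulose and scintillation-counted; blanks lacked ATP.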

Data set [21] concerns the target S-adenosylmethionine synthase isoform type-2 (Rattus norvegicus) (UniProt P18298). Description: Half maximal velocity relative to rat Methionine adenosyltransferase II. The procedure, abridged: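 DEAE-purified rat kidney MAT-II in 50 mM Tris-HCl pH 8.2, 150 mM KCl, 15 mM MgCl2, 5 mM DTT, with 60 µM [14C]methionine. Analogue checked for substrate activity at 1 mM using more enzyme. Incubated 37 °C for 30 min in duplicate. Acid-quenched product bound to phosphocellulose disks and counted; blanks lacked ATP. KM taken from linear double-reciprocal plots.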

The target of data set [22] is S-adenosylmethionine synthase isoform type-1 (Rattus norvegicus) (UniProt P13444). In words: Half maximal velocity relative to Methionine adenosyltransferase. The method in brief: (§9)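 ATP analogues run as Mg complexes and checked for substrate activity at 1 mM with more enzyme (10 µL stock). Apparent KM from linear double-reciprocal plots. MAT-I: rat liver, 50 mM HEPES pH 7.5, 150 mM KCl, 7.5 mM MgSO4, 2 mM DTT, 380 µM [14C]methionine. MAT-II (rat kidney) and MAT-T (Novikoff hepatoma DEAE fraction): 50 mM Tris-HCl pH 8.2, 150 mM KCl, 15 mM MgCl2, 5 mM DTT, 60 µM [14C]methionine. 37 °C, 30 min, duplicates.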

For data set [23], the target named is T1, S-adenosylmethionine synthetase (MAT 1 and MAT 2) (Rattus norvegicus). Description: Half maximal velocity relative to methionine adenosyltransferase. It is filed as protein assay. The method in brief: as §9

Chain of S-adenosylmethionine synthase isoform type-1 (Rattus norvegicus) (P13444 whole entry, canonical isoform): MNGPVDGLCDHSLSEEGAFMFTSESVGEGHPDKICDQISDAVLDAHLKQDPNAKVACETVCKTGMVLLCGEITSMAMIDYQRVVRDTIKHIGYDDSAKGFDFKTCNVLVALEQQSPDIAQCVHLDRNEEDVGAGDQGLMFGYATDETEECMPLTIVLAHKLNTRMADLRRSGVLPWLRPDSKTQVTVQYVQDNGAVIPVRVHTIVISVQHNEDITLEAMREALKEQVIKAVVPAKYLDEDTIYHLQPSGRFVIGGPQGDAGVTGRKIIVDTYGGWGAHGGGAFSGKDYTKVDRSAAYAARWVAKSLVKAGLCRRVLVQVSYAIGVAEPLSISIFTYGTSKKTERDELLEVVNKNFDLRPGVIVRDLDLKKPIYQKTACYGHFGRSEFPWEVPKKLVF
Chain of S-adenosylmethionine synthase isoform type-2 (Rattus norvegicus), P18298 (P18298 whole entry, canonical isoform): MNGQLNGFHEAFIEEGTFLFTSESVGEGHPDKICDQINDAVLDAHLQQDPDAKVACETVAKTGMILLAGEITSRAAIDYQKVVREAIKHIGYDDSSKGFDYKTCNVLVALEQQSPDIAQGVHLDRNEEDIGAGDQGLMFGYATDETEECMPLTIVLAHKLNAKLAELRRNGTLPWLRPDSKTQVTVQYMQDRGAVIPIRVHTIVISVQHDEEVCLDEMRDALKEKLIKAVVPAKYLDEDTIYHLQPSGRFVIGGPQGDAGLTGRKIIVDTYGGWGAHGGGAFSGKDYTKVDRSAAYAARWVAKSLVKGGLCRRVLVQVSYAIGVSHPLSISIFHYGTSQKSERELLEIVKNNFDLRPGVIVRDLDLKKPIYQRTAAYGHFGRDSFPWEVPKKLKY
Chain of S-adenosylmethionine synthetase (MAT 1 and MAT 2) (Rattus norvegicus) (from UniProt P13444+P18298) (P18298 whole entry, looked up): as the sequence (P18298 whole entry, canonical isoform) above
Chain of S-adenosylmethionine synthetase (MAT 1 and MAT 2) (Rattus norvegicus) (from UniProt P13444+P18298) (P13444 whole entry, looked up): as the sequence (P13444 whole entry, canonical isoform) above
Chain of S-adenosylmethionine synthase isoform type-2 (Rattus norvegicus) (P18298 whole entry, canonical isoform): as the sequence (P18298 whole entry, canonical isoform) above
Chain of S-adenosylmethionine synthase isoform type-1 (Rattus norvegicus), P13444 (P13444 whole entry, canonical isoform): as the sequence (P13444 whole entry, canonical isoform) above

Regarding `CNc1nc2c(N)ncnc2n1C1O[C@H](COP(=O)(O)OP(=O)(O)OP(=O)(O)O)[C@@H](O)[C@H]1O` (some centres undefined), the Relative Vmax worked out at 19 in [1] and 37 in [4]. Also, the Inhibition potency in data set [2] worked out at 0.61; in [5], 0.88. In data set [3], this compound showed an Inhibition potency T/II of 0.69.
In data set [5], `Nc1ncnc2c1nc(SCCC(N)C(=O)O)n2C1O[C@H](COP(=O)(O)OP(=O)(O)OP(=O)(O)O)[C@@H](O)[C@H]1O` (some centres undefined) showed an Inhibition potency of 0.27.
As to `CSc1nc(N)c2ncn([C@@H]3O[C@H](COP(=O)(O)OP(=O)(O)OP(=O)(O)O)[C@@H](O)[C@H]3O)c2n1`, the Inhibition potency in data set [6] amounted to 1.27; in data set [5], 0.23. This compound also showed an Inhibition potency T/II in data set [3] of 5.5.
Regarding `CCCCNc1ncnc2c1ncn2C1O[C@H](COP(=O)(O)OP(=O)(O)OP(=O)(O)O)[C@@H](O)[C@H]1O` (some centres undefined), the Inhibition potency T/II in data set [3] amounted to 2.5. The compound further displayed an Inhibition potency in data set [5] of 0.26.
On to `Nc1ncnc2c1ncn2[C@H]1C[C@H](O)[C@@H](COP(=O)(O)OP(=O)(O)OP(=O)(O)O)O1`, for which the Relative Vmax came to 6.5 in [7] and 26 in data set [8]. For the same compound, the Inhibition potency in [9] was determined as 0.091; in data set [5], 0.035.
As to `CO[C@@H]1[C@H](O)[C@@H](COP(=O)(O)OP(=O)(O)OP(=O)(O)O)O[C@H]1n1cnc2c(N)ncnc21`, the Inhibition potency in data set [10] was 0.82; in [5], 1. Moreover, the Inhibition potency T/II in data set [3] amounted to 0.82.
For `CC(OP(=O)(O)OP(=O)(O)OP(=O)(O)O)[C@H]1O[C@@H](n2cnc3c(N)ncnc32)[C@H](O)[C@@H]1O` (some centres undefined), the Inhibition potency is 1.75 in data set [10], 15.6 in [9] and 0.74 in [5]. Moreover, in data set [3], the Inhibition potency T/II is 2.4.
In the case of `CO[C@H]1[C@@H](O)[C@H](n2cnc3c(N)ncnc32)O[C@@H]1COP(=O)(O)OP(=O)(O)OP(=O)(O)O`, the Inhibition potency in [10] is 0.78; in data set [5], 0.82. Besides, in [3], the Inhibition potency T/II was determined as 0.95.
With `CCCC(OP(=O)(O)OP(=O)(O)OP(=O)(O)O)[C@H]1O[C@@H](n2cnc3c(N)ncnc32)[C@H](O)[C@@H]1O` (some centres undefined), the results for the Inhibition potency in [10] and in [5] were 3.78 and 2.92, respectively. Further, in data set [3], the Inhibition potency T/II stood at 1.3.
As for “S-adenosylmethionine synthase isoform type-2 (Rattus norvegicus), P18298”, the Km was 160 µM in data set [11]; 100 µM in data set [12]; 3300 µM in data set [13]; 4000 µM in [14]; 140 µM in data set [15].
For the compound “S-adenosylmethionine synthetase (MAT 1 and MAT 2) (Rattus norvegicus) (from UniProt P13444+P18298)”, the Km worked out at 140 µM in data set [16], 230 µM in data set [17] and 200 µM in [18].
For “S-adenosylmethionine synthase isoform type-1 (Rattus norvegicus), P13444”, the values for the Michaelis-Menten constant (Km) in data set [19] and in data set [20] were 1540 µM and 140 µM, respectively.
Regarding `CSc1nc2c(N)ncnc2n1[C@@H]1O[C@H](COP(=O)(O)OP(=O)(O)OP(=O)(O)O)[C@@H](O)[C@H]1O`, the values for the Inhibition potency in [6] and in data set [5] were 0.7 and 1.4, respectively. The Relative Vmax in data set [1] came out at 7.3; in data set [4] it was 3.1. In addition, the Inhibition potency T/II in data set [3] was 0.5.
For the compound `Nc1ncnc2c1ncn2[C@@H]1O[C@H](COP(=O)(O)CP(=O)(O)OP(=O)(O)O)[C@@H](O)[C@H]1O`, the figures for the Inhibition potency in data set [6] and in [5] were 0.41 and 0.46, respectively. This compound also came in with an Inhibition potency T/II in data set [3] of 0.89.
In the case of `Nc1ncnc2c1ncn2C1O[C@H](COP(=O)(O)OP(=O)(O)OP(N)(=O)O)[C@@H](O)[C@H]1O` (some centres undefined), the Relative Vmax in data set [4] turned out to be 97. The compound also displayed an Inhibition potency in data set [5] of 0.042.
For the compound `Nc1ncnc2c1ncn2[C@@H]1O[C@H](COP(=O)(O)OP(=O)(O)OP(=O)(O)O)[C@@H](O)[C@H]1O`, the Relative Vmax in [21], in [22] and in [23] was 100 in each case.
Regarding `Nc1ncnc2c1ncn2[C@@H]1O[C@H](COP(=O)(O)OP(=O)(O)NP(=O)(O)O)[C@@H](O)[C@H]1O`, the values for the Inhibition potency in data set [6] and in data set [5] were 35 and 25.5, respectively. The Inhibition potency T/II in data set [3] is 1.4.
